Activity calls are given as the source filed them. The rule behind the calls is not given here.
What was measured:
[1] = system: PC-3; assay: Antiproliferative activity against AR-negative human PC-3 cells assessed as reduction in cell viability incubated for 96 hrs by cell-titer glo assay; type: functional, cell-based; settings: PC-3, 96 h
[2] = system: Hs-578T; assay: Antiproliferative activity against human Hs-578T cells assessed as reduction in cell viability incubated for 72 hrs by cell-titer glo assay; type: functional, cell-based
[3] = system: MV4-11; assay: Antiproliferative activity against human MV4-11 cells assessed as reduction in cell viability incubated for 120 hrs by cell-titer glo assay; type: functional, cell-based; settings: MV4-11, 120 h
[4] = system: HFL1; assay: Cytotoxicity against human HFL1 cells assessed as reduction in cell viability incubated for 72 hrs by cell-titer glo assay; type: cell-based; settings: HFL1, 72 h
[5] = system: LNCaP; assay: Inhibition of BET bromodomain in human LNCaP cells assessed as suppression of KLK2 mRNA expression at 5 uM incubated for 48 hrs by SYBR green dye based qRT-PCR analysis; type: cell-based
Method in brief: (§1)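 LNCaP or VCaP cells exposed to vehicle (DMSO) or compound at 5 µM for 48 h; mRNA levels measured by qRT-PCR; mean ± s.e.m., n = 3; two-tailed Student's t-test.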

[6] = system: VCaP; assay: Inhibition of BET bromodomain in human VCaP cells assessed as suppression of KLK2 mRNA expression at 5 uM incubated for 48 hrs by SYBR green dye based qRT-PCR analysis; type: cell-based; method in brief: as §1
[7] = system: LNCaP; assay: Inhibition of BET bromodomain in human LNCaP cells assessed as suppression of PSA mRNA expression at 5 uM incubated for 48 hrs by SYBR green dye based qRT-PCR analysis; type: cell-based; method in brief: as §1
[8] = system: LNCaP; assay: Inhibition of BET bromodomain in human LNCaP cells assessed as suppression of TMPRSS2 mRNA expression at 5 uM incubated for 48 hrs by SYBR green dye based qRT-PCR analysis; type: cell-based; method in brief: as §1
[9] = system: VCaP; assay: Inhibition of BET bromodomain in human VCaP cells assessed as suppression of TMPRSS2 mRNA expression at 5 uM incubated for 48 hrs by SYBR green dye based qRT-PCR analysis; type: cell-based; method in brief: as §1
[10] = system: VCaP; assay: Inhibition of BET bromodomain in human VCaP cells assessed as suppression of Myc mRNA expression at 5 uM incubated for 48 hrs by SYBR green dye based qRT-PCR analysis; type: cell-based; method in brief: as §1
[11] = system: LNCaP; assay: Inhibition of BET bromodomain in human LNCaP cells assessed as suppression of Myc mRNA expression at 5 uM incubated for 48 hrs by SYBR green dye based qRT-PCR analysis; type: cell-based; method in brief: as §1
[12] = system: VCaP; assay: Inhibition of BET bromodomain in human VCaP cells assessed as suppression of AR-V7 mRNA expression at 5 uM incubated for 48 hrs by SYBR green dye based qRT-PCR analysis; type: cell-based; method in brief: as §1
[13] = system: 22Rv1; assay: Inhibition of BET bromodomain in human 22Rv1 cells assessed as suppression of full-length androgen receptor protein expression at 1 to 16 uM incubated for 48 hrs by western blot analysis; type: cell-based; settings: dose 1-16 µM
[14] = system: 22Rv1; assay: Inhibition of BET bromodomain in human 22Rv1 cells assessed as suppression of AR-V7 protein expression at 1 to 16 uM incubated for 48 hrs by western blot analysis; type: cell-based; settings: dose 1-16 µM
[15] = system: LNCaP; assay: Inhibition of BET bromodomain in human LNCaP cells transfected with Luc-tagged PSA and renilla luciferase assessed as reduction in PSA transcriptional activity measured after 24 hrs by dual luciferase reporter gene assay; type: cell-based; settings: dose 0.4-10 µM
Method in brief: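 LNCaP cells transfected with a PSA-luc reporter plasmid, then treated with vehicle or compound at 0.4, 2.0 or 10.0 µM; PSA transcriptional activity read by luciferase; mean ± s.e.m., n = 3; two-tailed Student's t-test.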

[16] = system: LNCaP C4-2B; assay: Antitumor activity against human LNCaP C4-2B cells xenografted in CB17/IcrHSD-Prkdc-SCID mouse assessed as tumor growth inhibition at 50 mg/kg, ip administered 5 times per week for 25 days by caliper analysis; type: functional; settings: 600 h, time 25 day, read-out: TGI
Method in brief: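 C4-2B cells xenografted in mice; once tumours reached about 100 mm3, mice were randomized and given vehicle or compound at 50 mg/kg i.p. five times per week for 25 days; tumour volume (mean ± s.e.m.) and body weight tracked.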

[17] = system: LNCaP C4-2B; assay: Inhibition of colony formation in human LNCaP C4-2B cells at 0.5 uM incubated for 14 days by crystal violet staining based assay; type: functional, cell-based; settings: time 14.0 day
Method in brief: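 C4-2B cells cultured with vehicle (DMSO) or compound at 0.5, 1.0 or 2.0 μM for 14 days, then colonies stained and counted against vehicle.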

[18] = Toxicity in CB17/IcrHSD-Prkdc-SCID mouse xenografted with human LNCaP C4-2B cells assessed as effect on body weight at 50 mg/kg, ip administered 5 times per week for 25 days; type: organism-based; settings: in vivo, 600 h, time 25 day
Method in brief: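 C4-2B xenograft mice randomized once tumors reached about 100 mm3. Vehicle or compound given i.p. at 50 mg/kg, five times per week, over a 25-day treatment period. Tolerability judged from body weight, tracked across treatment days, and from general behaviour.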

Structure (SMILES)	IC50 [1]	IC50 [2]	IC50 [3]	IC50 [4]	inhibition [5]	inhibition [6]	inhibition [7]	inhibition [8]	inhibition [9]	inhibition [10]	inhibition [11]	inhibition [12]	inhibition [13]	inhibition [14]	inhibition [15]	inhibition in vivo at 50 mg/kg [16]	inhibition [17]	Activity [18]
COc1cc2onc(C)c2cc1NS(=O)(=O)c1cc(Br)ccc1OC	> 3000 nM	1000 nM	400 nM	18200 nM	Active	Active	Active	Active	Active	Active	Active	Active	Active	Active	Dose-dependent effect	70%	Active	Non-Toxic
Cc1noc2ccc(-c3nc4ccc(N5CCOC[C@@H]5C)cc4n3CC3CCCCC3)cc12	> 3000 nM	1000 nM	400 nM	15900 nM	Active	Active	Active	Active	Active	Active	Active	Active	Active	Active	Dose-dependent effect	51%	Active	Non-Toxic

Reference: ChEMBL document CHEMBL4765238, “Structure-Based Discovery and Optimization of Benzo[ d]isoxazole Derivatives as Potent and Selective BET Inhibitors for Potential Treatment of Castration-Resistant Prostate Cancer (CRPC)” (J Med Chem, 2018)
